# Assay outcomes deposited in PubChem by several laboratories.
# Lipid droplet – modulators of hepatic lipid droplet formation; AML12 mouse hepatocytes, oleate lipid droplets, BODIPY imaging; AID 1656; inhibition, % at 6.5 µM; hit rate 0.4% among 240,000;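 active = lipid droplet intensity inhibited by at least 50%, with more than 500 cells counted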
#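 Material – mouse AML12 hepatocyte cell line, fixed after treatment · Compound dosing – one dose, 6.5 µM compound · Times – compound with oleate, overnight · Measured by – Image-based BODIPY and DAPI two-channel analysis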
# HSF1 activator – increases HSF-1 driven luciferase reporter signal. NIH3T3-HGL HSF-1 luciferase reporter, MG132, 8 h; 100% = twice DMSO control signal. AID 504408. activation, % at 9 µM. hit rate 1.7% among 300,000;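 active = mean replicate activation of at least 50% with a set share of replicates each reaching 50%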;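 note: 0% = median of the neutral control wells and 100% = twice that signal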
# HSF1 inhib – HSF1 inhibition; activity change, negative = inhibition, % at 7.5 µM (by protocol); hit rate 0.77% among 300,000; NIH3T3-HGL HSE-luciferase, MG132-induced, luminescence 8 h; hits give low values;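 active = more than half of replicate wells show activity change below -50%, luminescence cut by over half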;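 note: luciferase reports HSF-1 transcriptional activity via heat shock element; 0% = median of DMSO wells and -100% = zero luminescence signal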
# CHT PAM – human CHT allosteric activation; CHT-expressing cells, membrane potential dye, choline EC20; hits give high values; LV-AA mutant CHT in HEK293 cells; B-score at 10 µM; hit rate 0.49% among 310,000;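 active = initial fluorescence not abnormally high and integrated response B-score, plate-corrected, over 3 SD above library mean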
# Target sequence (Q9GZV3 whole entry, looked up): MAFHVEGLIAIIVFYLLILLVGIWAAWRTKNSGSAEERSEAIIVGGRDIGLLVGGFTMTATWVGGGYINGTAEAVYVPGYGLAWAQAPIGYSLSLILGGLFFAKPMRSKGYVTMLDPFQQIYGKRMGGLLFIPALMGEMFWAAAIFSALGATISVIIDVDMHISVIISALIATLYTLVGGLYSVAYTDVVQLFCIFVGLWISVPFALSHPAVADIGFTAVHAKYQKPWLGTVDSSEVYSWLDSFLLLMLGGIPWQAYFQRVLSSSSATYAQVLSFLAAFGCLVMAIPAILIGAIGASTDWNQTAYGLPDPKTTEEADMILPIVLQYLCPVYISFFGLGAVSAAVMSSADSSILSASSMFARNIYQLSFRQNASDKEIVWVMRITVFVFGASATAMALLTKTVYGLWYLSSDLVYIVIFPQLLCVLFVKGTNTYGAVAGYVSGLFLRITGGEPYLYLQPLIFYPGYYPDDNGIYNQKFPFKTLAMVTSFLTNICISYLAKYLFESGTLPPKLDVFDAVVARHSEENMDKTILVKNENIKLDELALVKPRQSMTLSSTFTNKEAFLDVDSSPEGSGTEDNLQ
# CHT block – inhibitors of human choline transporter CHT; Q9GZV3; CHT-expressing cells, membrane potential dye, choline response; hits give low values; B-score at 10 µM; hit rate 0.86% among 310,000; AID 488975;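 active = B-score over 3 SD under the library average, and starting fluorescence ratio not unusually high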;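 note: choline stimulus applied at its EC90 after an EC20 pre-addition; B-score computed on integrated fluorescence ratio after choline addition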
# PHOSPHO1 inh – inhibitors of human PHOSPHO1 phosphatase | Q8TCT1 | recombinant PHOSPHO1, absorbance phosphatase assay | inhibition, % at 13.3 µM | hit rate 1.1% among 290,000; in the data active = inhibition above about 60%
# CHT act confirm – confirmation of human choline transporter (CHT) activators; shares compounds with CHT PAM; CHT-expressing cells, membrane potential dye fluorescence (FDSS); % of choline EC20–EC90 response window; HEK293 expressing CHT LV-AA mutant; choline added at its EC20; activation, % at 10 µM; hit rate 91% among 2,500; AID 504833;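 active = primary screen active, with duplicate mean activation above negative control mean plus 3 SD, cut at about 11% in these data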
# HEK293 MP dye – counter-screen for CHT activators: effect in parental HEK293 cells. shares compounds with CHT PAM. membrane potential dye fluorescence (FDSS); measured after EC20 choline addition. ratio readout change at 10 µM, hits read low. hit rate 62% among 2,500. AID 623908;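 active = duplicate-averaged ratio beyond 3 SD from buffer wells, up or down, though filed actives are nearly all decreases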
# An asterisk follows results filed as active; i = inactive; . = no result given. Sampled rows, rich in hits. Any-hit rate of the full collection: about 4.9%.
SMILES,Lipid droplet,HSF1 activator,HSF1 inhib,CHT PAM,CHT block,PHOSPHO1 inh,CHT act confirm,HEK293 MP dye
O=C(Nc1cc(C(F)(F)F)ccc1Cl)c1cccc(N2C(=O)CCC2=O)c1,-2.6,-4.1,1.8,i,i,28.7,.,.
Cc1cc(N2CCOCC2)n2cc(-c3ccc(F)cc3)nc2n1,1.3,-4.9,-5.9,i,i,-3.1,31.0*,-21.1*
O=C(NC(O)C(=O)c1cccs1)c1cccnc1 (configuration not stated),.,3.3,0.7,i,i,18.2,.,.
Cc1ccc(Cn2c(SCCN3CCCCC3)nc3c2c(=O)n(C)c(=O)n3C)cc1,.,13.3,4.0,i,i,36.6,49.1*,-44.2*
CCC(C)n1c(=N)c(C#N)cc2c(=O)n3cccc(C)c3nc21 (configuration not stated),41.5,-4.2,1.6,7.04*,i,44.9,41.1*,-53.3*
COc1ccc(/C=C2/SC(=O)N(CCNC(=O)C3CCCN3C(=O)c3cccs3)C2=O)cc1 (configuration not stated),3.7,-7.4,-12.1,i,i,-10.9,.,.
COC(=O)c1cn(-c2ccccc2)c(=O)c2ccccc12,.,-10.2,5.7,i,i,-12.3,.,.
c1cncc(-c2nc(NCC3CCCO3)c3ccccc3n2)c1 (configuration not stated),14.7,0.7,-1.2,i,i,38.6,21.6*,-33.3*
COc1ccc(C(=O)/C=C/c2cc(OC)c(O)c(OC)c2)c(F)c1,-1.0,35.3,21.3,i,i,3.1,.,.
CCOC(=O)N1CCc2c(sc(N)c2C#N)C1,-5.0,4.4,-1.6,i,i,-18.3,.,.
O=C(NCc1cccc(Cl)c1)c1ccc2nc[nH]c2c1,3.7,14.2,1.7,i,i,11.6,.,.
CCN1CCN(c2ccc(S(=O)(=O)N3CCCCC3)cc2NC(=O)/C=C/c2cccc(OC)c2OC)CC1,-8.9,-14.8,0.9,i,i,16.2,40.8*,-31.5*
Cc1cc(N2CCOCC2)c2c(N)c(C)cc(C)c2n1,-7.6,.,.,12.2*,i,-45.7,58.3*,-77.6*
Cc1nc(C)c(-c2csc(Nc3ccc(N)cc3)n2)s1,-1.9,-10.9,14.2,i,i,.,.,.
CCn1cc(C(=O)OCC(=O)NCc2ccc3c(c2)OCO3)c(=O)c2ccc(C)nc21,-11.5,-3.6,-7.1,10.2*,i,-22.6,60.5*,-56.2*
Cc1c(OC(C)C(=O)NCCCN2CCOCC2)ccc2c3c(c(=O)oc12)CCC3 (configuration not stated),-0.8,6.1,2.0,i,i,41.2,.,.
COc1ccc(/C=N/Nc2ccccn2)cc1O,5.2,6.2,5.4,i,i,28.1,35.1*,-47.9*
CCOC(=O)c1nc2cc3n(c(CC(C)C)c-2c1C)CC(C)=C3C,-18.0,-8.9,-4.0,i,i,21.9,44.4*,-40.5*
CCOc1ccc(N2C(=O)C3C(C2=O)C3(c2ccccc2)c2ccccc2)cc1 (configuration not stated),-25.6,-8.4,-1.6,i,i,-19.4,.,.
CC(C)CCNC(=O)/C=C/c1ccc(Br)cc1,-4.1,14.5,15.7,i,i,7.2,25.0*,i
CCN(CC)S(=O)(=O)c1ccc(S(=O)(=O)N(CC(=O)Nc2ccccc2)CC2CCCO2)cc1 (configuration not stated),.,4.9,7.7,i,i,.,.,.
Cc1ccc(S(=O)(=O)CCN2CCC(O)(c3ccccc3)CC2)cc1,2.7,37.9,3.2,i,i,34.0,.,.
Cn1cc(P(=O)(N2CCOCC2)N2CCOCC2)cc1P(=S)(N1CCOCC1)N1CCOCC1,24.4,-6.5,-4.0,i,i,-89.3,.,.
CCOC(=O)C1=C(N)OC2=C(C(=O)CC(C)(C)C2)C1c1ccc(CC)s1 (configuration not stated),-18.2,19.4,3.2,7.6*,i,-5.3,20.8*,i
CC(C)CCCN1C(Nc2ccccc2)=NC[C@@H]1Cc1ccccc1,-4.2,-9.8,6.7,i,i,-1.7,.,.
SMILES,Lipid droplet,HSF1 activator,HSF1 inhib,CHT PAM,CHT block,PHOSPHO1 inh,CHT act confirm,HEK293 MP dye
CC(C)[C@H](NS(=O)(=O)c1ccc2c(c1)OCCO2)C(=O)OCC(=O)Nc1ccccc1,-6.0,15.3,-0.6,i,i,-9.7,.,.
COc1cccc(Cl)c1NC(=O)N1CCN(c2cc(C)nc3ccccc23)CC1,-2.1,-0.4,-7.8,6.75*,i,46.6,41.8*,-50.4*
CN1CCN(c2nc(-c3cccs3)nc3ccccc23)CC1,13.5,14.6,-0.5,i,i,-3.4,39.1*,-64.8*
COc1ccc(C(=O)CN2C(=O)NC3(CCCc4ccccc43)C2=O)cc1 (configuration not stated),.,-15.4,-1.3,i,i,.,.,.
Cc1ccc(C(C)C)c(OCC(=O)NN2C(=O)c3ccccc3C2=O)c1,7.1,-3.4,-7.7,i,i,4.2,.,.
O=C1NCCCCC1NS(=O)(=O)c1cccc(C(F)(F)F)c1 (configuration not stated),-17.1,-5.3,0.1,i,i,39.4,.,.
Cn1c(CCN2CCCCC2)nc2cc([N+](=O)[O-])ccc21,.,13.8,13.4,8.54*,i,13.5,58.2*,-62.4*
CCOc1ccc(-c2nnc(-c3cccnc3)o2)cc1OCC,.,1.5,-3.1,i,i,-0.8,32.5*,-27*
CCOC(=O)c1sc2nccc(OC)c2c1N=CN(C)C,-1.0,-1.6,1.4,6.6*,i,32.6,62.8*,-35*
CC(C)CCN(C(=O)Cc1ccccc1F)c1c(N)n(Cc2ccccc2)c(=O)[nH]c1=O,4.7,-26.3,-10.7,i,i,-4.0,.,.
COc1cc(/C=C(\C#N)C(=O)Nc2ccc(C(=O)O)cc2)ccc1OC(=O)c1cccc(F)c1,0.9,11.5,-4.7,i,i,39.0,.,.
O=C(/C=C/c1ccco1)NC(=S)Nc1cc(-c2nc3ccccc3s2)ccc1Cl,0.6,.,.,i,i,-11.4,.,.
Cc1cc(C(=O)CSc2nnc(-c3cccnc3)n2-c2ccccc2F)c(C)n1CC1CCCO1 (configuration not stated),-17.0,-6.6,-4.8,i,i,53.0,.,.
O=C(CCC1CCCC1)N[C@@H](Cc1ccc(O)cc1)C(=O)O,-2.2,-8.8,-2.3,i,i,9.3,.,.
O=C(O)c1ccccc1NS(=O)(=O)c1ccc2c3c(cccc13)C(=O)N2,16.8,6.9,-2.4,i,i,24.8,.,.
CCCCCCn1c(CN2CCN(C)CC2)nc2c1c(=O)n(C)c(=O)n2C,-76.2,-2.6,-10.4,9.47*,i,-5.3,60.8*,-46.3*
